Assay results: ChEMBL document CHEMBL1153848, “Design and synthesis of azolopyrimidoquinolines, pyrimidoquinazolines as anti-oxidant, anti-inflammatory and analgesic activities” (2009)
Activity calls are given as the source filed them.

Tests used:
[1] = Protection against bleomycin-induced damage in calf thymus type 1 DNA assessed as absorbance at 532 nm after 1 hr; set-up: concentration or dose not given beside the values
Procedure, shortened: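 Reaction mixture: calf thymus DNA 0.5 mg/mL, bleomycin sulfate 0.05 mg/mL, MgCl2 5 mM, […], sample at various concentrations; 37 °C for 1 h. Stopped with EDTA (0.1 M), then TBA (1% w/v) plus HCl (25% v/v), heated 80 °C 10 min. After centrifugation, DNA damage read as absorbance increase at 532 nm. L-ascorbic acid as positive control.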

Brain = assay: Antioxidant activity in Sprague-Dawley rat brain assessed as inhibition of lipid peroxidation; format: functional, tissue-based
[2] = Antioxidant activity in Sprague-Dawley rat erythrocytes assessed as peroxyl radical-induced hemolysis after 1 hr; format: functional, Erythrocyte
[3] = Antioxidant activity assessed as ABTS radical scavenging activity at 2 mM; format: functional
Procedure, shortened: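 ABTS radical scavenging, read as the fall in colour absorbance after MeOH/phosphate buffer (1:1) is added. % inhibition = (A_control − A_test)/A_control × 100. The negative control uses MeOH/phosphate buffer (1:1) in place of compound, the blank omits ABTS, and ascorbic acid is the positive control.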

Kidney = assay: Antioxidant activity in Sprague-Dawley rat kidney assessed as inhibition of lipid peroxidation; format: functional, tissue-based
Mus musculus [4] = assay: Peripheral analgesic activity in Swiss albino mouse assessed as protection against acetic acid-induced writhing response at 20 mg/kg, po administered 30 mins before acetic acid challenge measured after 2 hrs relative to control; format: functional
Mus musculus [5] = assay: Central analgesic activity in Swiss albino mouse assessed as thermal stimuli reaction time at 20 mg/kg, po after 60 mins by hot plate method; format: functional
Procedure, shortened: (§1)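 Swiss mice of both sexes (25–30 g), six per group, on a hot plate held at 53 ± 0.5 °C. Latency was timed to hind-paw licking or jumping, with a 60 s cut-off. It was measured before dosing, then at 15, 30, 60 and 90 min after an oral aqueous suspension at 20 mg/kg. Controls were untreated; oral diclofenac sodium 20 mg/kg was the reference.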

Mus musculus [6] = assay: Central analgesic activity in Swiss albino mouse assessed as thermal stimuli reaction time at 20 mg/kg, po after 30 mins by hot plate method; format: functional; procedure, shortened: as §1
Rattus norvegicus [7] = assay: Antiinflammatory activity in Sprague-Dawley rat assessed as protection against carrageenan-induced hind paw edema at 20 mg/kg, po administered 1 hr before carrageenan challenge measured after 1 hr; format: functional
Procedure, shortened: (§2)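 Adult female albino rats (150–180 g), fasted 18 h, six per group. Aqueous suspension in distilled water given orally at 20 mg/kg 1 h before subplantar injection of 0.1 mL 1% w/v carrageenan into the left hind paw. Vehicle controls got 0.5 mL water; diclofenac sodium 20 mg/kg po was the reference. Paw volume was measured by mercury plethysmometer before injection and hourly for 4 h. Inhibition = (Ec−Et)/Ec, with edema = (Vt−V0)/V0.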

Rattus norvegicus [8] = assay: Antiinflammatory activity in Sprague-Dawley rat assessed as protection against carrageenan-induced hind paw edema at 20 mg/kg, po administered 1 hr before carrageenan challenge measured after 2 hrs; format: functional; procedure, shortened: as §2
Mus musculus [9] = assay: Peripheral analgesic activity in Swiss albino mouse assessed as protection against acetic acid-induced writhing response at 20 mg/kg, po administered 30 mins before acetic acid challenge measured after 3 hrs relative to control; format: functional
Mus musculus [10] = assay: Peripheral analgesic activity in Swiss albino mouse assessed as protection against acetic acid-induced writhing response at 20 mg/kg, po administered 30 mins before acetic acid challenge measured after 1 hr relative to control; format: functional
Rattus norvegicus [11] = assay: Antiinflammatory activity in Sprague-Dawley rat assessed as protection against carrageenan-induced hind paw edema at 20 mg/kg, po administered 1 hr before carrageenan challenge measured after 3 hrs; format: functional; procedure, shortened: as §2
Mus musculus [12] = assay: Central analgesic activity in Swiss albino mouse assessed as thermal stimuli reaction time at 20 mg/kg, po after 90 mins by hot plate method; format: functional; procedure, shortened: as §1
Mus musculus [13] = assay: Peripheral analgesic activity in Swiss albino mouse assessed as protection against acetic acid-induced writhing response at 20 mg/kg, po administered 30 mins before acetic acid challenge measured after 30 mins relative to control; format: functional

SMILES	Activity [1]	Activity (Brain)	Activity [2]	inhibition [3]	Activity (Kidney)	Activity (Mus musculus [4])	Activity (Mus musculus [5])	Activity (Mus musculus [6])	Activity (Rattus norvegicus [7])	Activity (Rattus norvegicus [8])	Activity (Mus musculus [9])	Activity (Mus musculus [10])	Activity (Rattus norvegicus [11])	Activity (Mus musculus [12])	Activity (Mus musculus [13])
CCn1c(SC)nc2nc3c(c(-c4ccc(Cl)cc4)c2c1=O)CCC/C3=C/c1ccc(Cl)cc1	0.021	Active	3.93%	37%	Active	–	–	–	–	–	–	–	–	–	–
C/C(=N/NC(N)=S)c1sc2nc3nc4c(c(-c5ccc(Cl)cc5)c3c(=O)n2c1C)CCC/C4=C/c1ccc(Cl)cc1	0.065	Active	6.21%	63%	Active	–	–	–	–	–	–	–	–	–	–
Cc1c(C(=O)/C=C/c2ccccc2)sc2nc3nc4c(c(-c5ccc(Cl)cc5)c3c(=O)n12)CCC/C4=C/c1ccc(Cl)cc1	0.035	Active	4.54%	38.9%	Active	–	–	–	–	–	–	–	–	–	–
O=C1O[C@H]([C@@H](O)CO)C(O)=C1O	0.02	–	–	–	–	–	–	–	–	–	–	–	–	–	–
O=c1[nH]c(=S)[nH]c2c1C(c1ccccc1)C1=C(N2)/C(=C/c2ccccc2)CCC1 (stereo not given)	0.025	Active	35.75%	81.5%	Active	69.2%	10.41 min	9.42 min	49%	53.2%	50.1%	65.1%	41%	11.67 min	61.2%
O=c1/c(=C/c2ccccc2)sc2nc3nc4c(c(-c5ccc(Cl)cc5)c3c(=O)n12)CCC/C4=C/c1ccc(Cl)cc1	–	Active	5.75%	40.7%	Active	77.2%	10.78 min	9.16 min	59.8%	59.3%	60.3%	76%	42.3%	11.08 min	73.2%
